Assay results reported in ChEMBL document CHEMBL3351764, “Design, synthesis and biological activity of flavonoid derivatives as selective agonists for neuromedin U 2 receptor” (Bioorg Med Chem, 2014).
Active and inactive are the calls of the source. The calls are words filed in the database; no cut-off is given here.

How the values were obtained:
[1] = biological target: Neuromedin-U receptor 2 (Homo sapiens, UniProt Q9GZQ4); test: Agonist activity at human NMU2R transfected in HEK293 cells after 7 hrs by luciferase reporter gene assay; type: cell-based
In short: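 HEK-293 cells were stably co-transfected with a reporter gene construct and human NMU2R cDNA in pcDNA3.1(+), maintained under G418 selection at 37 °C in 5% CO2, then seeded and incubated overnight. Compounds were added at various concentrations for 7 h at 37 °C, followed by Bright-Glo luciferase read-out. Forskolin and NMU served as positive controls. EC50 was fitted by four-parameter logistic regression; means ± SEM of three independent experiments.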

[2] = biological target: Melanocortin receptor 3 (Homo sapiens) (UniProt P41968); test: Agonist activity at human MC3 receptor at 100 uM to 5 mM
[3] = biological target: Melanocyte-stimulating hormone receptor (Mus musculus) (UniProt Q01727); test: Agonist activity at mouse MC1 receptor at 100 uM to 5 mM
[4] = biological target: Melanocortin receptor 3 (Mus musculus) (UniProt P33033); test: Agonist activity at mouse MC3 receptor at 100 uM to 5 mM
[5] = biological target: T1, Neuromedin-U receptor 1 (Homo sapiens) (UniProt Q9HB89); test: Agonist activity at human NMU1 receptor at 100 uM to 5 mM
T1 sequence (whole entry): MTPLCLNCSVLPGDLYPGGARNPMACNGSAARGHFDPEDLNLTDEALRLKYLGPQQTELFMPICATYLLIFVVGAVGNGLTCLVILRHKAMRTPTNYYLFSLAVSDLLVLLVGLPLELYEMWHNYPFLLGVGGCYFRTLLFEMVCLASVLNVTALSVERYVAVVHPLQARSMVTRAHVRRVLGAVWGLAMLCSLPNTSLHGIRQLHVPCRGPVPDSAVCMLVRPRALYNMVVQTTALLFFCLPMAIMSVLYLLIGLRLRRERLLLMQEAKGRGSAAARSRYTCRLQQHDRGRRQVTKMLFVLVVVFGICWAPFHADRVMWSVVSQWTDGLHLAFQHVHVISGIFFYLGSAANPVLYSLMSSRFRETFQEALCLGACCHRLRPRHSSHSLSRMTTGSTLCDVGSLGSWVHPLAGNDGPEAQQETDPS

[6] = biological target: T2, 5-hydroxytryptamine receptor 2C (Homo sapiens) (UniProt P28335); test: Agonist activity at human 5HT2C receptor at 100 uM to 5 mM
T2 sequence (whole entry): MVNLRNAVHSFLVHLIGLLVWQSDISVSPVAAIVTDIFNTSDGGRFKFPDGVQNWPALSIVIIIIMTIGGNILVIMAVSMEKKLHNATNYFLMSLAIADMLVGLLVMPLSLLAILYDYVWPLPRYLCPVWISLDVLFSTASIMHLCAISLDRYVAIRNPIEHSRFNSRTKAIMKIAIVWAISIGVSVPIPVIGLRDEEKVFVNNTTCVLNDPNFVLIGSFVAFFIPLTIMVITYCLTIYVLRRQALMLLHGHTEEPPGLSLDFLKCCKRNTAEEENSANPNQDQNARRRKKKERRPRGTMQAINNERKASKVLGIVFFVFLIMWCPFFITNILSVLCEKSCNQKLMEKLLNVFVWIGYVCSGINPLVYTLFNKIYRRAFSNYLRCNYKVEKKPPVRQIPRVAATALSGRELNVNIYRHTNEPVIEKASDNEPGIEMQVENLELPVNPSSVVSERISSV

[7] = biological target: T3, Orexin receptor type 2 (Homo sapiens) (UniProt O43614); test: Agonist activity at human orexin 2 receptor at 100 uM to 5 mM
T3 sequence (whole entry): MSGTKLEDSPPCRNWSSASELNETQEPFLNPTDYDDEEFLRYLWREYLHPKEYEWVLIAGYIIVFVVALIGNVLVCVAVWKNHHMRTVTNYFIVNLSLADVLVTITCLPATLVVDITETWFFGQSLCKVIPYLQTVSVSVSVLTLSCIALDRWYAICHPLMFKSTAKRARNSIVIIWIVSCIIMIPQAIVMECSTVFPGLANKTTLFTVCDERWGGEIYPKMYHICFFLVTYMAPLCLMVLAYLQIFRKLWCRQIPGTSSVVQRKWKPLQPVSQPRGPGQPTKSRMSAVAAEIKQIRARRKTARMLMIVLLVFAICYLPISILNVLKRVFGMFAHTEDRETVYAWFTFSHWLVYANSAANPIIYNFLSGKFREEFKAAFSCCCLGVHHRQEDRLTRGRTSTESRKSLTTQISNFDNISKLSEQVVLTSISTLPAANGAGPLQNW

[8] = biological target: Melanin-concentrating hormone receptor 1 (Homo sapiens) (UniProt Q99705); test: Agonist activity at human MCH1 receptor at 100 uM to 5 mM
[9] = biological target: T4, Adenosine receptor A1 (Homo sapiens) (UniProt P30542); test: Agonist activity at human A1 receptor at 100 uM to 5 mM
T4 sequence (whole entry): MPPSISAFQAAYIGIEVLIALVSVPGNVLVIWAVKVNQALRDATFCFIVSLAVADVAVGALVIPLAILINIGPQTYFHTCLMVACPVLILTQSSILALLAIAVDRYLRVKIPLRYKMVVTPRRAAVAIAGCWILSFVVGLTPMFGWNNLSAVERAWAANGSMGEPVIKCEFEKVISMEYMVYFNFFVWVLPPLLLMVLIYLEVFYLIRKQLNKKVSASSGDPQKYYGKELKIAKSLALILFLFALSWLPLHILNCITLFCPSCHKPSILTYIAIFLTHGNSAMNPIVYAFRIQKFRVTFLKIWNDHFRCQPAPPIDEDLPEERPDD

[10] = biological target: T5, Parathyroid hormone/parathyroid hormone-related peptide receptor (Homo sapiens) (UniProt Q03431); test: Agonist activity at human PTH receptor at 100 uM to 5 mM
T5 sequence (whole entry): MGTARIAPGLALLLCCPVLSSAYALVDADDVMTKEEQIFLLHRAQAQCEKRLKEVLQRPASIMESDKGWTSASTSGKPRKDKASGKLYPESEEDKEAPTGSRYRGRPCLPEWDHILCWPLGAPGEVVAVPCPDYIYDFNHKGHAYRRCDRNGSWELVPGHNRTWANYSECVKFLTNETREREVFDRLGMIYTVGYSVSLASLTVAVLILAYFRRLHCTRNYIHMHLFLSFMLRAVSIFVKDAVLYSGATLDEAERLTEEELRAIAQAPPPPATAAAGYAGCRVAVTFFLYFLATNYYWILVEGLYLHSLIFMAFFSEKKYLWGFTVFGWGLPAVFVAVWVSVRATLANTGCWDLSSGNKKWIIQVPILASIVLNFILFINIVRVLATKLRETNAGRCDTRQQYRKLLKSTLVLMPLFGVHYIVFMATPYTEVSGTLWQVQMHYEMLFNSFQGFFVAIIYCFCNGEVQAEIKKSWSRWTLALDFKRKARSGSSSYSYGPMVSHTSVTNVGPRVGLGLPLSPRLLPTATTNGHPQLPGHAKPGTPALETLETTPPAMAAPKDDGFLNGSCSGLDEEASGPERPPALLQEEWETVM

Chain of Melanocortin receptor 3 (Mus musculus) (P33033 whole entry): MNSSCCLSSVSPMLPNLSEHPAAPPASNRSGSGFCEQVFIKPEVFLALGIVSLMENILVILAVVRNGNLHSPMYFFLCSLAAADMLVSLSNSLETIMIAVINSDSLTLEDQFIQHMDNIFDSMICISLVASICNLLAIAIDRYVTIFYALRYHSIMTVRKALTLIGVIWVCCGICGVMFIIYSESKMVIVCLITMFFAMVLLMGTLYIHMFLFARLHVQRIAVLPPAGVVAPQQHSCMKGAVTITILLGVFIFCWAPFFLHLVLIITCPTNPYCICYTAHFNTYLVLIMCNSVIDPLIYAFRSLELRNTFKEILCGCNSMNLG
Chain of Neuromedin-U receptor 2 (Q9GZQ4 whole entry): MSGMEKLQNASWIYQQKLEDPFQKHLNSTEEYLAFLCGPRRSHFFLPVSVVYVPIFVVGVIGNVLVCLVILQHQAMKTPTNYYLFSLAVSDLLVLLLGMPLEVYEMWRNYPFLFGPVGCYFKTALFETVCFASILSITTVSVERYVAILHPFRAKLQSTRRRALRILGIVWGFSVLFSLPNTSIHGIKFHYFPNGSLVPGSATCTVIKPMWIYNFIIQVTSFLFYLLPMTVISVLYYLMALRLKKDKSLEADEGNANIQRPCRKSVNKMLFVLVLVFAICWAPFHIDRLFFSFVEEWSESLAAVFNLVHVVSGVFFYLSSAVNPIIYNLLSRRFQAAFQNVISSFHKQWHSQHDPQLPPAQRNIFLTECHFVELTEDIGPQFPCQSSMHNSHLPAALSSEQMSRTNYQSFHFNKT
Chain of Melanocortin receptor 3 (Homo sapiens) (P41968 whole entry): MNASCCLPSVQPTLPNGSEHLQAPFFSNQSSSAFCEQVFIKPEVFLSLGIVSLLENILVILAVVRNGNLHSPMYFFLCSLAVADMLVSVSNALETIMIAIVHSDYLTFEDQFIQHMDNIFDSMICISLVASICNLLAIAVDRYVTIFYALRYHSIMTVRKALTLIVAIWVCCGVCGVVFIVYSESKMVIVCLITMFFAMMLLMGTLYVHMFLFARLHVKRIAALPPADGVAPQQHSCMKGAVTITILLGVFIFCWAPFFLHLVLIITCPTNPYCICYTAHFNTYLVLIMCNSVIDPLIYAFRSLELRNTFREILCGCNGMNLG
Chain of Melanin-concentrating hormone receptor 1 (Homo sapiens) (Q99705 whole entry): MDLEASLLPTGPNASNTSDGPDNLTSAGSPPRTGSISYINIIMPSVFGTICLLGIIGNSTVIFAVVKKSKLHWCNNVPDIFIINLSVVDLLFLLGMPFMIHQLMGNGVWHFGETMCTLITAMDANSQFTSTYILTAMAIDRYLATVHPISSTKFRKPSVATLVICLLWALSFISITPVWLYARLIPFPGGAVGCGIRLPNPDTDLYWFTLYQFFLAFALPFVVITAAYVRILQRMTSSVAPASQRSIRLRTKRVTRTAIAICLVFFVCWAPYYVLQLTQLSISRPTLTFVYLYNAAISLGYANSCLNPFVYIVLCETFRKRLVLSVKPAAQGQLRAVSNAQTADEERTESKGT
Chain of Melanocyte-stimulating hormone receptor (Mus musculus) (Q01727 whole entry, looked up): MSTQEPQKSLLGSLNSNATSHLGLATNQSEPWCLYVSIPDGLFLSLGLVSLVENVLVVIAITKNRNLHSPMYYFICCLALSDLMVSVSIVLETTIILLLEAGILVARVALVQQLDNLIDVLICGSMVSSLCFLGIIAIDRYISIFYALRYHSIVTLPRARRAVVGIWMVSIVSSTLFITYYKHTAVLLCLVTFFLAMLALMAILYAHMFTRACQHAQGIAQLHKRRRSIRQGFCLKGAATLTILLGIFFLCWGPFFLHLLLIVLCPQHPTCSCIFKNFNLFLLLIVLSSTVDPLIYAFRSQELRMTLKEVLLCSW

EC50 ([1]; hek293) | Activity [2] | Activity [3] | Activity [4] | Activity [5] | Activity [6] | Activity [7] | Activity [8] | Activity [9] | Activity [10] | EC50 ([1]; read-out: EC50) | Structure (SMILES)
Not Active | inactive | inactive | inactive | inactive | inactive | inactive | inactive | inactive | inactive | – | CN(C)c1ccc(-c2oc3ccccc3c(=O)c2O)cc1
– | inactive | inactive | inactive | inactive | inactive | inactive | inactive | inactive | inactive | 37.3 µM | O=c1c(O)c(-c2ccccc2F)oc2ccccc12
Not Active | inactive | inactive | inactive | inactive | inactive | inactive | inactive | inactive | inactive | – | COc1ccc(-c2oc3ccccc3c(=O)c2O)cc1O

Further lines, the molecule ahead of its results:

Structure (SMILES) | EC50 ([1]; hek293) | Activity [2] | Activity [3] | Activity [4] | Activity [5] | Activity [6] | Activity [7] | Activity [8] | Activity [9] | Activity [10] | EC50 ([1]; read-out: EC50)
O=c1c(O)c(-c2c(F)ccc(F)c2Cl)oc2ccccc12 | Not Active | inactive | inactive | inactive | inactive | inactive | inactive | inactive | inactive | inactive | –
COc1ccc(C2C=Cc3ccccc3O2)cc1 (racemic) | Not Active | inactive | inactive | inactive | inactive | inactive | inactive | inactive | inactive | inactive | –
Clc1ccc(C2C=Cc3ccccc3O2)c(Cl)c1 (racemic) | Not Active | inactive | inactive | inactive | inactive | inactive | inactive | inactive | inactive | inactive | –
COc1ccc(C2C=Cc3ccccc3O2)cc1O (racemic) | Not Active | inactive | inactive | inactive | inactive | inactive | inactive | inactive | inactive | inactive | –
